Reference: PubChem BioAssay AID651999 (Sanford-Burnham Center for Chemical Genomics, 2013)
Several values for one entry are separate records, joined by “and”; a condition that tells them apart may be missing. Equal entries are not always repeated. The whole screen tested about 360,000 compounds, of which about 1,400 (0.39%) were called active.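 The calls were made as follows: active = pattern-corrected inhibition above about 35%, with an unprinted fluorescence ratio check between 0.5 and 1.5 (limit read from the data, passing the limit was not always enough); inactive = the rest.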 Only a selection was taken, and actives are over-represented in it overall.

What follows are compounds tested against COP9 signalosome complex subunit 5 (Homo sapiens) (UniProt Q92905) (assay: inhibitors of CSN-mediated cullin deneddylation, primary screen, biochemical, fluorescence polarization, uHTS (AID 651999;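 also: 0% = enzyme with substrate and 100% = substrate without enzyme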)). Conditions: Purified CSN, SCF-Nedd8-OG deneddylation, at 12.5 µM, active compounds read high.
Outline: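 Assay system: HEK293T-derived human Csn5 enzyme; quantity: 0.24 nM enzyme; medium: Tris/NaCl/DTT buffer, pH 7.5; also added: substrate SCFSkp2-Nedd8OG, 10 nM; doses: 12.5 µM compound; schedule: 90 min reaction at room temperature; signal: FP; read-out: % inhibition of substrate cleavage by Csn5; benchmarks: substrate-only high control, full reaction low control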

COP9 signalosome complex subunit 5 (Homo sapiens), sequence (Q92905 whole entry, looked up, one chain of several): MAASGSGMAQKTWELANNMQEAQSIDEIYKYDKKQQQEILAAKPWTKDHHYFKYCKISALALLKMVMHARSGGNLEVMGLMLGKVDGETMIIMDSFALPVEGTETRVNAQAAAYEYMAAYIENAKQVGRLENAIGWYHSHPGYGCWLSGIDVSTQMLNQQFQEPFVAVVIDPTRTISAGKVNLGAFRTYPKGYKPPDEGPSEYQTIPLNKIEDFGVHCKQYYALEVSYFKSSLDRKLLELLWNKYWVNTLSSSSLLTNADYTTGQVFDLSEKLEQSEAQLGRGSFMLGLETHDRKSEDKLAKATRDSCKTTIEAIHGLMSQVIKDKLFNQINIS

Row | SMILES | inhibition
1 | Cc1cccc(-c2cnc(C(O)c3cc(C)cc(C)c3)[nH]2)c1 (stereo not given) | -2.61% (inactive)
2 | Cc1sc2ncnc(SCC(=O)Nc3ccc(CN4CCCC4)cc3)c2c1C | 108% (active)
3 | C=CCN(c1ccc(Cl)cc1)S(=O)(=O)c1cccc(C(=O)OCC(=O)N(C)C)c1 | -4.63% (inactive)
4 | CCOc1ccc(-n2c(SCC(=O)Nc3ccc(OC)cc3)nc3sc4c(c3c2=O)CCN(C)C4)cc1 | 102% (active)
5 | CCCNC(=O)c1ccc(N2CCC3(CC2)CC(c2cccc(Br)c2)=NO3)c(NC(=O)c2ccco2)c1 | -1.32% (inactive)
6 | O=C(COC(=O)C1CCCCC1)Nc1ccc([N+](=O)[O-])cc1 | -5.15% (inactive)
7 | Nc1nnc2c(C(F)(F)F)nc3ccccc3n12 | 0.57% (inactive)
8 | Cc1ccc(CC2C(=O)N(c3ccc(F)cc3)C(=O)C2C)cc1 (stereo not given) | -0.88% (inactive)
9 | O=C(C(=O)N1CCc2ccccc2C1)c1c[nH]c2ccccc12 | 3.61% (inactive)
10 | O=C(NCCCn1ccnc1)c1cc2c(s1)CCCC2 | 0.16% (inactive)
11 | N#Cc1cc([N+](=O)[O-])ccc1Oc1cccc(/C=N/NC(=O)c2ccc(Cl)cc2)c1 | 1.22% (inactive)
12 | CCOc1ccc(/C=C(/NC(=O)c2ccccc2)C(=O)NCCC(=O)O)cc1 | -10.6% (inactive)
13 | O=C(CCC(=O)N1CCCC1)Nc1ccc([N+](=O)[O-])cc1 | -2.97% (inactive)
14 | Cc1ccccc1C(=O)NNC(=O)CN1C(=O)c2ccccc2C1=O | 6.43% (inactive)
15 | CC1=CC(=NNS(=O)(=O)c2ccc([N+](=O)[O-])cc2)CC(C)(C)C1 | 8.55% (inactive)
16 | Cc1ccc(Cc2cnc(N)s2)o1 | 36.5% (active)
17 | Cc1c(CNCCc2ccccc2)c(C(=O)O)c(C)n1-c1ccccc1 | -2.52% (inactive)
18 | COc1ccc(Cc2nnc(SCC(=O)N(c3ccccc3)C(C)C)n(N)c2=O)cc1 | 2.75% (inactive)
19 | CCC(CC)C(=O)Nc1cccc(C(=O)N2CCCC2)c1 | 2.19% (inactive)
20 | OC[C@@H]1CN(Cc2cccs2)C[C@H](n2cnc3c(Nc4ccccc4)ncnc32)O1 | 1.6% (inactive)
21 | Cc1cc(N(C)C)cc(C)[n+]1[O-] | -2.98% (inactive)
22 | Cc1cc(C(=O)CCC(=O)NNC(=O)c2ccccc2O)c(C)s1 | 36.4% (active)
23 | COc1ccc(CCNC2=CC(=O)CC(C)(C)C2)cc1 | -5.48% (inactive)

Row | SMILES | inhibition
24 | CC(C)(C)C1C/C(=C/c2ccco2)C(=O)/C(=C/c2ccco2)C1 (stereo not given) | 41.2% (active)
25 | Cc1ccc([C@H]2C[C@H](O)[C@@H](n3cc(COC(=O)c4ccccc4)nn3)CN2CC2CCCCC2)cc1 | -1.77% (inactive)
26 | COc1ccc(C2=Nc3ccccc3NC(=O)C2N(C(=O)c2cc3ccccc3[nH]2)c2ccccc2)cc1 (stereo not given) | 1.01% (inactive)
27 | CC/C(Cc1ccccc1)=N/NC(=O)CCn1nnc2ccccc21 | 1.26% (inactive)
28 | FC(F)(F)c1ccccc1Cc1c(-c2ccccc2)nc2c3ccccc3ccn12 | 3.57% (inactive)
29 | Cc1ccn(CCC(=O)N2c3ccccc3CC2C)n1 (stereo not given) | 0.86% (inactive)
30 | CCOc1cc(CNn2c(C)nnc2SCC(=O)NC(C)(C)C)ccc1OCC(=O)NC(C)(C)C | 2.06% (inactive)
31 | COC(=O)[C@@]12C[C@@H](CC(=O)NCc3cccc(C(F)(F)F)c3)C(=O)N(Cc3ccco3)C1=CCC(C)(C)C2 | 1.26% (inactive)
32 | Cc1cccc(N2CCN(C(=O)/C=C/c3ccco3)CC2)c1C | -6.8% (inactive)
33 | CCc1nn(CCCN2CCN(c3cccc(Cl)c3)CC2)c(=O)n1CCOc1ccccc1 | -4.47% (inactive) and -2.79% (inactive)
34 | C=CC(=O)Nc1ccc(Nc2ccnc(Nc3ccc(N4CCN(C)CC4)cc3)n2)cc1 | 103% (active)
35 | COc1ccc2[nH]c3c(C)c4cc[n+](C)cc4c(C)c3c2c1 | 102% (active)
36 | O=C(C1CCN(C2CCN(Cc3ccc4cc(F)ccc4n3)CC2)CC1)N1CCCC1 | 1% (inactive)
37 | CC1CCN(S(=O)(=O)c2ccc(S(=O)(=O)NCc3ccco3)cc2)CC1 | 0.01% (inactive)
38 | CC(C)N1CCC(NC(=O)Nc2ccccc2)CC1 | -2.66% (inactive)
39 | Cn1c2ccccc2c2cc(/C=C(\NC(=O)c3ccccc3)C(=O)NCC(=O)O)ccc21 | 60.8% (active)
40 | Cc1cccc(NC(=O)C2CC(=O)OC23CCCC3)c1 (stereo not given) | -1.93% (inactive)
41 | Cc1ccc(CNS(=O)(=O)c2ccc3c(c2)N(C)CCO3)cc1 | -2.61% (inactive)
42 | CCOc1ccc(NS(=O)(=O)c2ccc(C)c(C(N)=O)c2)cc1 | 8.11% (inactive)
43 | CC(=O)Nc1cc(-c2ccc(N3CCN(C)CC3)cc2)cn2c(-c3ccc(F)cc3)cnc12 | 9.21% (inactive)
44 | COc1cc(/C=C(\C#N)c2nc3c(s2)CC(C)CC3)ccc1O (stereo not given) | 82% (active)
45 | COc1ccc(NS(=O)(=O)c2ccc(C)c(C(=O)N(C)Cc3ccc(OC)cc3OC)c2)cc1 | 157% (active)
46 | CCCN(CC1CC1)C(=S)NC(=O)c1ccccc1Br | -6.61% (inactive)

Row | SMILES | inhibition
47 | CN1CCN(c2ccc(S(=O)(=O)N3CCOCC3)cc2NC(=O)CCc2ccccc2)CC1 | 2.64% (inactive)
48 | O=C(COc1ccc(S(=O)(=O)N2CCCCC2)cc1)NCc1ccccn1 | -4.23% (inactive)
49 | CCC(=O)Nc1ccc2nn(-c3ccc(F)cc3)nc2c1 | -3.58% (inactive)
50 | Cc1cc2nc(-c3ccc(F)cc3)c(Cc3ccsc3)n2c(C)c1Br | -4.07% (inactive)
51 | CNS(=O)(=O)c1ccc(N2CCCC2=O)c([N+](=O)[O-])c1 | -1.32% (inactive)
52 | COc1cccc(NC(=O)CN(C)C(=O)c2ccccc2CCc2ccccc2)c1 | 4.75% (inactive)
53 | C#CCOCCOCCOCCNc1nc(N2CCN(C(=O)CCCCCCCCCCNC(=O)Cn3cc(CCCCCN)nn3)CC2)nc(N2CCN(C(=O)CCCCCCCCCCNC(=O)[C@H](CO)n3cc(CCCSC)nn3)CC2)n1 | 89% (active)
54 | Cc1ccc(-c2nc3c(C)cc(Br)cn3c2Cc2ccccc2)cc1 | -3.35% (inactive)
55 | Cc1cc(O)c(Sc2ccccc2)c(=O)o1 | 0.39% (inactive)
56 | Fc1ccc(-n2c(Cc3ccccc3)nnc2SCc2nc(-c3ccc(Cl)cc3)no2)cc1 | 5.36% (inactive)
57 | O=C(O)CC(c1ccccc1F)N1Cc2ccccc2C1=O (stereo not given) | -0.99% (inactive)
58 | O=C(NCc1cccs1)c1ccc(Br)o1 | -0.05% (inactive)
59 | COCc1cc(C)nc(Nc2cc(C)ccc2C)c1C#N | 2.37% (inactive)
60 | CCc1nc2c(=O)[nH]cnc2o1 | -0.47% (inactive)
61 | O=C(Nc1ccc(C2CC2(Cl)Cl)cc1)c1cccc([N+](=O)[O-])c1 (stereo not given) | -0.73% (inactive)
62 | CC1(C)C=Cc2c(ccc3c2OC[C@@H](c2ccc(O)cc2O)C3)O1 | 1.92% (inactive)
63 | Cc1cccc(N2C(=O)SC(SC(=Nc3ccccc3)Nc3ccccc3)C2=O)c1 (stereo not given) | -2.12% (inactive)
64 | Cc1cc(F)ccc1S(=O)(=O)Nc1ncnc2scc(-c3ccc(F)cc3)c12 | 0.77% (inactive)
65 | Cc1ccccc1-n1nc(C)c2cc(C(=O)NC3CC3)sc21 | -0.46% (inactive)
66 | Cc1noc(C)c1S(=O)(=O)N(C)C[C@H]1Oc2ccc(NC(=O)C3CCCCC3)cc2C(=O)N([C@H](C)CO)C[C@@H]1C | -5.26% (inactive)
67 | O=C(COC(=O)c1cc(=O)[nH]c2ccccc12)Nc1nc(-c2cccc(Br)c2)cs1 | 3.39% (inactive)
68 | CCOC(=O)C1(Cc2cccc(OC)c2)CCN(C(C)CC(C)(C)O)CC1 (stereo not given) | 0.5% (inactive)
69 | Cc1noc(NS(=O)(=O)c2ccc(N3CC(O)=C(c4ccccc4)C3=N)cc2)c1C | 2.49% (inactive)

Row | SMILES | inhibition
70 | CC(C)(C)c1ccc(C(=O)N2CCC(C(=O)N3CCCCC3)CC2)cc1 | -2.5% (inactive)
71 | COc1ccc2c(c1)c(=Cc1ccc(N(C)C)cc1)c1cc(-c3ccccc3)[n+](C)n12 | 61.6% (active)
72 | Cc1cc2nc(-c3ccco3)c(Cc3cccc(F)c3)n2c(C)c1Br | 38.5% (active)
73 | CCCC(=O)n1nc(NCc2ccc(OC)cc2)nc1NCc1ccc(OC)cc1 | 0.03% (inactive)
74 | CCN(CC(=O)Nc1ccc2c(c1)OCCO2)Cc1cc(=O)oc2cc(C)c(C)cc12 | 4.55% (inactive)
75 | Oc1ccc(N=Cc2c(O)ccc3ccccc23)cc1 | 58.2% (active)
76 | CCOC(=O)N1CCN(S(=O)(=O)N2CCCC(C(=O)NCCCN3CCC(C)CC3)C2)CC1 (stereo not given) | 2.45% (inactive)
77 | O=C(Nc1cc2c3c(c1)C1CCCC1CN3CC1CCCC21)c1ccc([N+](=O)[O-])cc1 (stereo not given) | -4.37% (inactive)
78 | CCCC/C=C/c1cccc2nncn12 | -1.69% (inactive)
79 | O=C(Nc1cccnc1)c1cc2cc(Br)ccc2oc1=O | 5.43% (inactive)
80 | CN1/C(=c2/s/c(=C3/C(=O)N(c4ccccc4)NC3=Nc3ccccc3)n(C)c2=O)C(C)(C)c2ccccc21 | 41.7% (active)
81 | O=C1NC2(CCCCC2)N=C1c1ccccc1 | -2.27% (inactive)
82 | Cc1cccc(OCC(=O)NCCNC(=O)c2cccnc2)c1 | 0.16% (inactive)
83 | N#C/C(=C\C1=C(N2CCOCC2)C(=C\c2ccccc2)/CC1)C(=O)Nc1ccccc1F | 59.9% (active)
84 | CCc1ccccc1OCC(=O)Nc1ccc2c(c1)OCCO2 | 1.42% (inactive)
85 | O=C(O[C@H]1[C@H](Cc2ccccc2)NS(=O)(=O)[C@H]2C[C@@H]3C=C[C@]12O3)c1ccc([N+](=O)[O-])cc1 | 0.94% (inactive)
86 | COc1ccc2c(c1)OC(O)(C(F)(F)C(F)F)CC2=O (stereo not given) | 2.02% (inactive)
87 | CCN(C(=O)Cc1c(C(=O)O)n(CC)c2ccccc12)c1ccccc1C | -2.24% (inactive)
88 | CS(=O)(=O)c1ccc(-c2nnn(CC(=O)Nc3ccc4c(c3)OCCO4)n2)cc1 | 0.36% (inactive)
89 | O=C(Nc1ccc(Cl)c(Cl)c1)c1ccccc1NC(=O)C1CC=CCC1C(=O)O (stereo not given) | -4.09% (inactive)
90 | Cn1c2c(c(=O)n(C)c1=O)[C@@H]1c3c(ccc4ccccc34)OC[C@@H]1CO2 | 0.02% (inactive)
